Test results published in ChEMBL document CHEMBL4049400, “Aldehyde Oxidase Mediated Metabolism in Drug-like Molecules: A Combined Computational and Experimental Study” (J Med Chem, 2017).

Tests used:
Aldehyde oxidase [1] = molecular target: T1, Aldehyde oxidase (Homo sapiens, UniProt Q06278); test: Drug metabolism in human liver cytosol assessed as AOX-mediated oxidative metabolite formation by measuring decrease in the liquid chromatography-mass spectrometry peak at 10 uM after 30 min by UPLC/Q-TOF MS analysis; format: ADME; conditions: 0.5 h
T1 sequence (Q06278 whole entry): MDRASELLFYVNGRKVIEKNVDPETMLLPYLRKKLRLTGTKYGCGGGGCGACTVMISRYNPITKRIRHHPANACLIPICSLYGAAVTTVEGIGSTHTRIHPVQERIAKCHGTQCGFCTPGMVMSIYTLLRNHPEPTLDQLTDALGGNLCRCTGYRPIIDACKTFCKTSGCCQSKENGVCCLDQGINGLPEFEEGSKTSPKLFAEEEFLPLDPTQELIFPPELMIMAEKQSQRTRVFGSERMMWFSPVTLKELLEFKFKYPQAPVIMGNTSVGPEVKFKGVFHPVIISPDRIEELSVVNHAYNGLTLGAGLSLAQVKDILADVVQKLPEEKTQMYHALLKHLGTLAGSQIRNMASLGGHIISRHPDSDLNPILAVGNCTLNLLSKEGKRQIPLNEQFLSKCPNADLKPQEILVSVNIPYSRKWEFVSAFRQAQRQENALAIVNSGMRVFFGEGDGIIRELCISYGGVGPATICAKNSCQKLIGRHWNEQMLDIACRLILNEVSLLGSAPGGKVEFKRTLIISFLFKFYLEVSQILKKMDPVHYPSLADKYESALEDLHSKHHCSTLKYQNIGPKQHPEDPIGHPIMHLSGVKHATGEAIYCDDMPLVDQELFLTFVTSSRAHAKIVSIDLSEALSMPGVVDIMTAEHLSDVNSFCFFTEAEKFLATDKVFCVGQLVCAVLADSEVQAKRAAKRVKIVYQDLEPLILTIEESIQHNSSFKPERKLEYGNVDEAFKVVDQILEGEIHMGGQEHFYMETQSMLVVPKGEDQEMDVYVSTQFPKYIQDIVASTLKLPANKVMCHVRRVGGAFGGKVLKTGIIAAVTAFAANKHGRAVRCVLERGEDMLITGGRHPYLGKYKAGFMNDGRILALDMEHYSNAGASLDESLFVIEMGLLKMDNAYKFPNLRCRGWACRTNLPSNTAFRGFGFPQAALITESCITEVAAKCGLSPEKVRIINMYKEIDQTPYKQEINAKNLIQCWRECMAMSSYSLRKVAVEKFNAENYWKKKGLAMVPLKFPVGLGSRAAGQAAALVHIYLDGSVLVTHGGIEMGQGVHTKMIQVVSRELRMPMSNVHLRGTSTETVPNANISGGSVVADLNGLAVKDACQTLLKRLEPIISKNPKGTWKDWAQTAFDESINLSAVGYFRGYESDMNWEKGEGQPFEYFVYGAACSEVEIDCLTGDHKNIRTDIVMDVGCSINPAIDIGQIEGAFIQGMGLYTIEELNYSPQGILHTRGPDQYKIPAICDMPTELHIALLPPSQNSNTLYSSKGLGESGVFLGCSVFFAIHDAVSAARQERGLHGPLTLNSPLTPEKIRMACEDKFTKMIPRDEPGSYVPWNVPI
Outline: (§1)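 Pooled human liver cytosol, 0.5 mg/mL protein, in 100 mM potassium phosphate pH 7.4; 3 min preincubation at 37 °C, then 10 μM substrate (final; DMSO 0.1% v/v). Quenched after 30 min with equal volume ice-cold acetonitrile, centrifuged, supernatant run by UPLC/Q-TOF MS in positive ion mode. Controls without substrate or with inactivated enzyme; duplicate incubations.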

Aldehyde oxidase [2] = molecular target: T1, Aldehyde oxidase; test: Drug metabolism in human liver cytosol assessed as AOX-mediated 2-fluoro-N-methyl-4-(3-oxo-7-(quinolin-7-ylmethyl)-3,4-dihydroimidazo[1,2-b][1,2,4]triazin-2-yl)benzamide metabolite formation by measuring LC-MS peak area of the metabolite at 10 uM after 30 mins in presence of menadione by UPLC/Q-TOF MS analysis; format: ADME; conditions: 0.5 h
Outline: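 Human liver cytosol (0.5 mg/mL protein) in 100 mM phosphate buffer preincubated 10 min at 37 °C with 100 μM menadione (DMSO 0.2% v/v final), then 10 μM substrate (final) added. Stopped at 30 min with equal volume ice-cold acetonitrile; metabolites detected by UPLC/Q-TOF MS. Inhibitor-free controls run alongside; duplicate incubations.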

Aldehyde oxidase [3] = molecular target: T1, Aldehyde oxidase; test: Drug level in human liver cytosol treated with capmatinib assessed as AOX-mediated metabolite formation at 10 uM after 30 min by UPLC/Q-TOF MS analysis; format: ADME; conditions: 0.5 h; outline: as §1
[4] = Retention time of the compound by UPLC/Q-TOF MS analysis
Outline: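 HSS T3 column (1.8 μm, 100 × 2.1 mm) at 45 °C, 0.4 mL/min. Mobile phase: 5 mM ammonium acetate with 0.1% formic acid (A) and acetonitrile (B). Gradient 10% B for 1 min, to 65% B over 6 min, to 99% B over 0.5 min, held 1.5 min, back to 10% B. Positive-ion Q-TOF detection, m/z 80–1000.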

Aldehyde oxidase [5] = molecular target: T1, Aldehyde oxidase; test: Drug metabolism in human liver cytosol assessed as AOX-mediated 2-fluoro-N-methyl-4-(3-oxo-7-(quinolin-7-ylmethyl)-3,4-dihydroimidazo[1,2-b][1,2,4]triazin-2-yl)benzamide metabolite formation by measuring LC-MS peak area of the metabolite at 10 uM after 30 min by UPLC/Q-TOF MS analysis; format: ADME; conditions: 0.5 h; outline: as §1
Aldehyde oxidase [6] = molecular target: T1, Aldehyde oxidase; test: Drug metabolism in human liver cytosol assessed as as AOX-mediated quinolone group metabolism at 10 uM after 30 mins by UPLC/Q-TOF MS analysis; format: ADME; conditions: 0.5 h; outline: as §1

Row | Drug metabolism (Aldehyde oxidase [1]) | Drug metabolism (Aldehyde oxidase [6]) | SMILES | also measured
1 | Metabolite_Detected |  | Cn1cc(-c2ccc3ncc(Cc4ccc5ncccc5c4)n3n2)cn1 | 
2 |  |  | CNC(=O)c1ccc(-c2nn3c(Cc4ccc5ncccc5c4)cnc3[nH]c2=O)cc1F | Drug metabolism (Aldehyde oxidase [2]): 3220; Drug metabolism (Aldehyde oxidase [3]): Metabolite_Detected; Retention time [4]: 3.63 min; Drug metabolism (Aldehyde oxidase [5]): 136000
3 | Metabolite_Detected |  | CNC(=O)c1ccc(-c2cnc3ncc(Cc4ccc5ncccc5c4)n3n2)cc1F [CAPMATINIB] | 
4 |  | Metabolite_Detected | Cn1cc(-c2ccc3nnc(C(F)(F)c4ccc5ncccc5c4)n3n2)cn1 [JNJ-38877605] | 
5 | Metabolite_Detected | Metabolite_Detected | OCCn1cc(-c2cnc3nnn(Cc4ccc5ncccc5c4)c3n2)cn1 [PF-04217903] | 
6 |  | Metabolite_Detected | Cn1cc(-c2ccc3nnc(Sc4ccc5ncccc5c4)n3n2)cn1 [SGX-523] | 
